Measurements from ChEMBL document CHEMBL4513216, “Probing the Open Global Health Chemical Diversity Library for Multistage-Active Starting Points for Next-Generation Antimalarials” (ACS Infect Dis, 2020).

Assay: Toxicity liver stage against HepG2, at 10uM
Type: cell-based
Design: test concentration 10 uM, cell line HepG2-A16-CD81EGFP
Settings: human, HepG2-A16-CD81EGFP cells; read-out: INHIBITION
Procedure, shortened: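 Uninfected HepG2-A16-CD81EGFP cells, 3 × 10^3 per well, 1536-well, plated on prespotted compound at 10 μM final, parasite-free screening media added to match infected plates; puromycin 10 μM positive, DMSO 0.5% negative; run in parallel with 48 h PbLuc assay at 37 °C, 5% CO2; viability by CellTiter-Glo luminescence, normalized to controls.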

Structure (SMILES) | cytotoxicity at 10 µM
O=C(NCCc1cccs1)NC1CCN(c2ncccn2)CC1 | -141%
Cc1ccc(S(=O)(=O)N(C)Cc2nccs2)cc1N(C)C | -9.78%
CC(C)c1cc(CN2CCC(CC(=O)O)CC2)no1 | -2.53%
Cc1ccc(N2CC[C@@H]3[C@@H]2CCN3Cc2ccsc2)nn1 | -106%
Cc1ccc(CN2Cc3nccn3CC(Cn3cccn3)C2)s1 (configuration not stated) | -101%
CCc1cccc(N2CCC(NC(=O)c3cc[nH]n3)CC2)c1 | 3.08%
CN(Cc1ccccn1)C(=O)C(c1ccccc1)N1CCSCC1 (configuration not stated) | -9.71%
Cc1cc(C2CCCN2Cc2nnc(-c3ccco3)o2)on1 (configuration not stated) | 8.92%
CCOC(=O)CCC(=O)N1CCC(Oc2ncccc2Cl)CC1 | -5.57%
CC(C)c1nc(C2CCCN2CC(=O)Nc2nncs2)no1 (configuration not stated) | -3.13%
Cn1cc(CN2CCC(c3ncc(Cl)cc3S(C)(=O)=O)CC2)cn1 | -0.83%
CCn1nnc2c1CCN(S(C)(=O)=O)C2COCc1ccccc1 (configuration not stated) | 0.196%
COc1cccc(-c2n[nH]cc2CNC2CCN(C3CC3)CC2)c1 | -3.78%
Cc1cccc(NCc2nc(C)ccc2O)c1 | -3.59%
CCOCC(O)CN1CCN(C(=O)c2ccccc2Cl)CC1 (configuration not stated) | -1.96%
COC(=O)CNC(=O)c1scnc1C | 7.71%
COCCN(Cc1ccc(F)cc1Cl)C(=O)c1ccc(=O)[nH]n1 | 0.469%
CN(C)C(=O)C1CN(Cc2nccs2)CCN(S(C)(=O)=O)C1 (configuration not stated) | 0.325%
COc1ccc(CN(C)C(=O)NC(C)c2nncn2C)cc1F (configuration not stated) | -2.85%
CC(C)CCN1C(=O)CC(N(C)Cc2nc3ccccc3c(=O)[nH]2)C1=O (configuration not stated) | -3.85%
N#Cc1ccc(NCCCOCC2CCOC2)c(F)c1 (configuration not stated) | 1.1%

Structure (SMILES) | cytotoxicity at 10 µM
CNC(=O)[C@H]1C[C@@H]2CN(C(=O)c3ccco3)C[C@@H]2N1S(C)(=O)=O | -10.2%
O=C1CC[C@H]2CN(c3ncc(F)cn3)CC[C@H]2N1CCc1c[nH]cn1 | 3.96%
CCc1noc(CN(C)Cc2cc(Br)ccc2OC)n1 | 3.91%
COC(=O)CCNC(=O)c1ccc(OCc2ccccc2)nc1 | 4.93%
O=C([C@@H]1CCO[C@@H]2CCN(CCc3ccccc3)C[C@@H]21)N1CCCC1 | -3.06%
CN1CCN(CCNC(=O)c2sccc2C2CC2)CC1 | -149%
c1cncc(COCC2CN(Cc3cccnc3)Cc3ccnn3C2)c1 (configuration not stated) | -136%
Cn1cccc1C(=O)N1CCC2(CCCN(CC3CC3)C2=O)C1 (configuration not stated) | -0.445%
Cc1ccc(-c2nnc(CN3CCOCC(CO)C3)o2)n1C (configuration not stated) | -3.28%
O=C(Cc1ccc(F)cc1)N1CCn2cc(Cn3cncn3)nc2C1 | -74%
CN1CCn2c(-c3ccccc3)cnc2C12CCN(CC1CC1)CC2 | 5.35%
CCN(CC)c1ccc(CNC(=O)c2cnccn2)cn1 | -104%
Cc1ccccc1CNCc1cc(Cl)ccc1O | -5.9%
CC(C)Cn1cc2nc(N3CCCC(C)C3)[nH]cc-2c1=O (configuration not stated) | 2.22%
NC(=O)NC(=O)CCn1ccc(-c2ccsc2)n1 | 8.56%
O=C(O)c1ccc2c(CN3CCOCC3)c[nH]c2c1 | 4.91%
Cc1ccc(CN2CCC3(C2)C(=O)N(CC(N)=O)c2ccccc23)s1 (configuration not stated) | 5.37%
NC(=O)C1CN(c2ccc3c(Cl)ccnc3c2F)CCO1 (configuration not stated) | 3.06%
CCc1nnc2ccc(NCC3(O)CCOCC3)nn12 | -0.439%
CCCSCC(=O)N1CCCC2(CCC(=O)N(CCc3c[nH]cn3)C2)C1 (configuration not stated) | -0.0682%
CCc1nc(CN2CCCCC2C(N)=O)cs1 (configuration not stated) | -7.96%

Structure (SMILES) | cytotoxicity at 10 µM
Cc1ccnc(C2CCN(C(=O)c3cnn(C)c3)CC2)n1 | -4.15%
CCc1nc(CNc2cc(C)nc(-c3cccnc3)n2)cs1 | -63.6%
CCCc1n[nH]c(C2CN(CCNS(=O)(=O)CC)CCO2)n1 (configuration not stated) | 2.43%
O=C1N(Cc2cccc(F)c2F)CCCC1(O)CNCc1ccccn1 (configuration not stated) | -9.28%
CC(NC(=O)CCC(=O)c1cccs1)c1nnc2n1CCCCC2 (configuration not stated) | -7.76%
Cc1cc(C)n(C2CCCN(C(=O)CN(C)C3CC3)C2)n1 (configuration not stated) | -1.91%
O=C(c1occc1CN1C(=O)Cc2ccccc21)N1CC(O)C1 | -4.43%
Cc1c(C2N3CC4(C(C)C)CN2CC(C(C)C)(C3)C4=O)[nH]c(=O)[nH]c1=O (configuration not stated) | 8.71%
CCc1nc(COc2ccc(N(C)C(C)=O)cc2)no1 | -0.408%
COc1ccc(CNc2cccnc2-n2cccn2)c(OC)c1OC | 5.69%
CCS(=O)(=O)N1CCn2c(COCC3CCOCC3)cnc2C1C (configuration not stated) | 11%
CCN1CCN(C(=O)CCC2CCN(C(=O)CCSC)CC2)CC1 | -1.56%
Cc1nc(N(C)C)nc(C)c1NC(=O)c1ccccc1C(F)(F)F | -1.94%
CC1=C(C#N)C(=O)NC(=O)/C1=C\c1c(C)[nH]n(-c2ccccc2)c1=O | 0.137%
CC(C(=O)NS(=O)(=O)Cc1cc(-c2ccccc2)no1)C1CC1 (configuration not stated) | -2.72%
COc1cccc(C(=O)N2CCN(C(=O)CCn3ccnc3)CC2)c1 | 10.3%
Cc1cc(C(=O)NC(C)C(=O)Nc2cc(F)ccc2C)nc(C)n1 (configuration not stated) | -3.71%
CC(NC(=O)NCCCn1cncn1)c1ccccc1Cl (configuration not stated) | 3.01%
c1cc(CN2CCCn3cnc(COCC4CC4)c3C2)ccn1 | 7.31%
COCCn1ccc2c(C(=O)NC(C)C)cccc21 | 3.46%
CC(C)c1nnc(CN2CCN(C(C)c3nc(C4CC4)no3)CC2)o1 (configuration not stated) | 3.48%

Structure (SMILES) | cytotoxicity at 10 µM
Cc1cnc(N2C[C@@H]3[C@@H](C2)OCC(=O)N3CCN(C)C)nc1 | -4.35%
COc1ccc(C(=O)Nc2cnn(CC(=O)NC3CCCC3)c2)c(O)c1 | -14.8%
O=C(NCCNC1CCN(c2nccs2)CC1)c1cccs1 | 5.73%
CC(C)c1nnc(N2C[C@H]3CC[C@@H](C2)N(Cc2ccccc2)C3)s1 | -3.86%
CCOCCC(=O)N(C)c1ccc(F)c(Cl)c1 | 0.232%
COc1ccc2c(c1)CN(Cc1ccco1)C(=O)CCN2CC(C)(C)O | -7.08%
c1cnn(CC2CN(CC3CCCCC3)CCO2)c1 (configuration not stated) | -7.85%
C[S+]([O-])CCNC(=O)N1CCSC(C)(C)C1 (configuration not stated) | -0.0105%
CC(=O)NC1CCCN(C(=O)CNc2cc(Cl)cc(Cl)c2)C1 (configuration not stated) | -1.68%
Cc1ccoc1C(=O)N1CC(C(=O)NCC2CC2)C2(CCOCC2)C1 (configuration not stated) | -3%
Cc1c(CN2CCCC2c2cncc(CN3CCCC3)n2)cnn1C (configuration not stated) | -1.15%
CN(CC1(CO)CC1)C(=O)C1CCC(=O)N(Cc2ccc(Cl)cc2)C1 (configuration not stated) | -5.14%
O=c1[nH]cccc1-c1nccc(C2(c3ccccc3Cl)CCNCC2)n1 | -6.27%
Nc1ccc(C(=O)N2CCCC(C(=O)CCc3ccccc3)C2)cn1 (configuration not stated) | -7.98%
CC(=O)N1C[C@@H](c2ccsc2)[C@@H]2CN(Cc3ccccc3)CC[C@@H]21 | 6.76%
CC(C)c1nn(C)c(N(C)C)c1CNC1CCc2cc(F)ccc21 (configuration not stated) | 1.93%
CC(=O)N1CCC2(CC1)CNc1c(F)cccc12 | 4.79%
COCCC(=O)N1CCCC1c1csc(Nc2ccccn2)n1 (configuration not stated) | -13.2%
c1ccc(OCCN2CCCC(c3noc(C4CC4)n3)C2)cc1 (configuration not stated) | 2.58%
